# KCNK9 block – inhibitors of human KCNK9 two-pore domain potassium channel; Q9NPC2; 310,000 tested, 1.2% active; B-score at 10 µM; HEK293 KCNK9, FluxOR thallium flux fluorescence; hits give low values;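 active = ratio B-score over 3 SD below the library mean, with starting fluorescence within 5 SD of its mean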;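 also: negative B-score means less thallium flux so channel inhibition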
# KCNQ1 block – human KCNQ1 channel inhibition; P51787; CHO-K1 KCNQ1, FluxOR thallium flux fluorescence; hits give high values; B-score at 10 µM; 310,000 tested, 1.3% active; AID 2642;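 active = compounds whose thallium flux B-score, printed positive for inhibition, exceeds three library SD while starting fluorescence stays within three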;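 also: channel opened by potassium depolarization with thallium stimulus after 20 min compound exposure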
# hERG rescue – shields human hERG channel from block by proarrhythmic agents. AID 1511. activation (rescue from dofetilide block), less the hit threshold, % at 10 µM. 310,000 tested, 0.51% active. CHO-hERG, FluxOR thallium flux, dofetilide IC70 present. Q12809;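 active = activation above the mean of controls blocked by dofetilide plus 5 SD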;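 also: thallium influx through hERG after potassium depolarization seen as dye fluorescence rise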
# KCNQ1 act – potentiators or activators of human KCNQ1 potassium channel | P51787 | B-score at 10 µM | 310,000 tested, 0.35% active | CHO-K1 KCNQ1, thallium flux FluxOR fluorescence; hits give high values | AID 2648;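 active = fluorescence ratio B-score, a plate-corrected score, at least three library SD, with initial intensity B-score within 5 SD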
#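 Medium – assay buffer, equal DMSO in all wells · Material – CHO-K1 cell line with stable KCNQ1 potassium channel expression · Signal – kinetic FluxOR thallium fluorescence, 10-s 1-Hz baseline, 110-s post-stimulus read · Compound – single concentration per compound, DMSO matched to controls · Schedule – 37 °C overnight plating, 90-min dark dye load, 20-min compound pretreatment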
# KCNK3 block – human KCNK3 channel inhibition, primary screen; O14649; AID 602410; 340,000 tested, 0.84% active; B-score at 10 µM; CHO-KCNK3 thallium flux, FluxOR fluorescence; hits give low values;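 active = B-score under library mean minus 4 SD, starting fluorescence ratio at most library mean plus 5 SD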;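 also: more negative B-score means stronger inhibition of thallium flux through KCNK3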
# KCNK9 inh conf – confirmation of human KCNK9 potassium channel inhibitors; shares compounds with KCNK9 block; HEK293 KCNK9 cells, FluxOR thallium flux fluorescence; inhibition, % at 10 µM; 4,900 tested, 43% active;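 active = thallium signal inhibited by more than 5 SD of the compound-free buffer control wells, on both duplicate plates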
# Kir2-1 spec – selectivity of KCNK9 modulators against mouse Kir2.1 | shares compounds with KCNK9 block | Kir2.1 cells, FluxOR thallium flux fluorescence | inhibition, % at 10 µM | 4,900 tested, 4% active | AID 492993;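 active = thallium signal drop more than 5 SD beyond the mean of the no-compound control wells, seen in both duplicate plates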;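 also: signal is fluorescence rise after thallium addition divided by baseline fluorescence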
# Target sequence (P35561 whole entry, looked up): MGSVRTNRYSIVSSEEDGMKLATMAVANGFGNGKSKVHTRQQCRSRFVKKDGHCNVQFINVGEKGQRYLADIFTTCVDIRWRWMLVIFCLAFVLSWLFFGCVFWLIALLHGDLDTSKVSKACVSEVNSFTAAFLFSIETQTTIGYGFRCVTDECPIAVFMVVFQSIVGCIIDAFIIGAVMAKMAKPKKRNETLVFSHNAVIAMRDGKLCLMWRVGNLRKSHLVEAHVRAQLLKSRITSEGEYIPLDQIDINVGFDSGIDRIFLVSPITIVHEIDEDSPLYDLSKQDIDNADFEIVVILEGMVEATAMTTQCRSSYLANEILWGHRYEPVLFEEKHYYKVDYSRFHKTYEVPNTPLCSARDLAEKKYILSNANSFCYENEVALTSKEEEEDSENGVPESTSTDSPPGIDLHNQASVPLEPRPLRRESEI
# KCNK9 uninduced – second counter-screen for KCNK9 modulators: effect in non-induced cells; shares compounds with KCNK9 block; non-induced KCNK9-HEK293, FluxOR thallium flux; inhibition, % at 10 µM; 4,900 tested, 40% active;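 active = thallium signal drop beyond 5 SD of the untreated control mean, on both duplicate plates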
# A number is an active result; 0 = inactive; - = not tested or not shown. Sampled rows, rich in hits. Any-hit rate of the full collection: about 3.1%.
SMILES,KCNK9 block,KCNQ1 block,hERG rescue,KCNQ1 act,KCNK3 block,KCNK9 inh conf,Kir2-1 spec,KCNK9 uninduced
FCCCOc1ccc(/C=N/OCc2ccc(Cl)cc2Cl)cc1,0,0,0,0,0,0,0,0
CC(C)CN1CCC(=O)N(CCSc2ccc(Br)cc2)CC1,0,0,0,0,0,0,0,0
COC(=O)c1cccc(NC(=S)Nc2ccccc2Cl)c1,0,0,0,0,0,-,-,-
COC(=O)c1cccc(C(=O)N2CCCC(Nc3ccc(C)c(C)c3)C2)c1 (configuration not stated),0,0,0,0,0,0,0,0
O=[N+]([O-])c1ccc(NN=Cc2ccccc2)nc1,-,-,-,-,0,-,-,-
CC(=O)N1N=C(c2ccccc2)CC1c1cccc([N+](=O)[O-])c1 (configuration not stated),0,0,0,0,0,-,-,-
COc1ccc(-c2oc(NC(=O)CCl)c(C#N)c2-c2ccc(OC)cc2)cc1,0,0,0,0,0,-,-,-
CN(C(=O)Cn1cc([N+](=O)[O-])ccc1=O)C1CCCCC1,-,-,-,-,0,-,-,-
O=C(Nc1cccc(Cl)c1N1CCCC1)c1ccco1,-9.9,0,0,0,0,0,0,29%
CCCn1c(NC(=O)c2ccc(Cl)c(S(=O)(=O)N3CCCC3)c2)nc2ccccc21,-8.9,0,0,0,0,40%,0,0
CCOc1cccc(-c2c(C(=O)N/N=C/c3ccc(C)o3)nnn2-c2nonc2N)c1,0,0,0,0,0,-,-,-
Cc1ccc(-c2csc(NC(=O)CSC3=NCCS3)n2)cc1,0,0,0,0,0,0,0,0
COc1ccc(SCCC(=O)NCc2ccncc2)cc1,0,0,0,0,0,-,-,-
Cc1cccc(OCCC(=O)Nc2ccc(C)c(S(=O)(=O)N3CCCCC3)c2)c1,0,0,0,0,0,0,0,0
CCOC(=O)c1c(NC(=O)CSc2nnc(-c3ccc(OC)cc3)o2)sc2c1CCC2,0,0,0,0,0,0,0,0
O=C(O)CC1(CC(=O)Nc2ccc(F)c(Cl)c2)CCCCC1,0,0,0,0,0,-,-,-
CCN(CC)c1ccc(/C=N/N2CCN(Cc3ccc(Cl)cc3)CC2)c(O)c1,0,0,0,0,0,-,-,-
CN(C)c1nc(SCc2ccc(Cl)cc2)nc2c1CCCC2,-9.9,0,0,0,0,33.5%,0,55.5%
COc1ccccc1CN1CCN(S(=O)(=O)c2ccccc2)CC1,0,0,0,0,0,0,0,0
O=C(c1cnc2c(c1)COc1ccc(Cl)cc1-2)c1ccccc1O,0,0,0,0,0,-,-,-
O=C(Nc1ccccc1)c1ccccc1OS(=O)(=O)c1ccccc1,0,0,0,0,0,-,-,-
N#CC1CCCc2c1[nH]c1ccc([N+](=O)[O-])cc21 (configuration not stated),0,0,0,0,0,-,-,-
CC(C)/C=C/C(=O)N1CCCC(N2CCN(c3ccccc3F)CC2)C1 (configuration not stated),0,0,0,0,0,0,0,0
Cc1ccc(Cn2cc(SCC(=O)Nc3nccs3)c3ccccc32)cc1,0,0,0,0,0,0,0,0
COc1ccc(C2CC(c3ccccc3)=NN2C(=O)COC(=O)C2(C)CC2(Cl)Cl)cc1 (configuration not stated),0,0,0,0,0,0,0,0
SMILES,KCNK9 block,KCNQ1 block,hERG rescue,KCNQ1 act,KCNK3 block,KCNK9 inh conf,Kir2-1 spec,KCNK9 uninduced
CCc1ccc(NC(=S)NC(=O)CC(C)C)cc1,0,0,0,0,0,-,-,-
COc1ccc(/C=N/N2CCOCC2)cc1Cn1cc([N+](=O)[O-])cn1,0,0,0,0,0,-,-,-
Cc1cccc(NC(=O)CN2CCc3cc4c(cc3C2C)OCCCO4)c1 (configuration not stated),0,0,0,0,0,0,0,0
Cc1cc(C)cc(C(=O)N2CCCCCC2)c1,0,0,0,0,0,-,-,-
CCCCOC1CC(c2ccc(OCc3ccc(OC)cc3)c(OC)c2)N(C)O1 (configuration not stated),0,0,0,0,0,0,0,0
O=C(Nc1ccccc1)OC1CCCCc2cccnc21 (configuration not stated),0,0,0,0,0,0,0,28%
Cc1cc(C)c2oc(=O)cc(CN3CCCCC3)c2c1,0,0,0,0,0,0,0,0
CCOC(=O)c1sc(-c2ccc(OC)cc2)cc1NC(C)=O,0,0,0,0,0,0,0,0
Cc1nc2c(ccc3nc(NC(=O)C(c4ccccc4)c4ccccc4)sc32)s1,-9.8,0,0,0,0,0,0,0
Cc1ccc(NC(=O)Nc2cccc([N+](=O)[O-])c2)cc1F,0,0,0,0,0,-,-,-
CN(C)c1nc(NCc2ccccc2)nc(N/N=C/c2ccc(Cl)cc2Cl)n1,0,0,0,0,0,0,0,0
Nc1cccc(P(=O)(c2ccccc2)c2ccccc2)c1,0,0,0,0,0,-,-,-
O=C(CN1CCc2ccccc21)NCc1ccccc1Cl,0,0,0,0,0,0,0,0
CCN(CC(=O)Nc1cc(Cl)ccc1C)C(=O)CCOc1ccccc1C,0,0,0,0,0,-,-,-
Cc1cccc(Nc2nc(NCc3ccco3)c3ccccc3n2)c1,-8.13,10,0,0,0,49.0%,86.0%,0
CCOC(=O)c1c(NC(=O)CSc2nnc(C)s2)sc2c1CCC(C)C2 (configuration not stated),-9.8,0,0,0,0,0,0,52%
Cc1ccc(NC2CCCN(C(=O)c3ccc4[nH]ccc4c3)C2)cc1C (configuration not stated),0,0,0,0,0,0,0,0
O=C1C2C3CCC(CC3)C2C(=O)N1c1ccccc1 (configuration not stated),0,0,0,0,0,-,-,-
O=C(CCSc1ccccc1Cl)Nc1cccc([N+](=O)[O-])c1,0,0,0,0,0,0,0,30.0%

# Compound activity from PubChem BioAssay.
